According to paper PMC3513776 (Journal of molecular recognition : JMR, 2012):

Legend:
[1] = target: F1*S variant of human AGP (Homo sapiens, UniProt P02763); test: ITC of drug binding to the separated F1*S variant of AGP; conditions: 30°C
Summary of the method: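 F1*S variant resolved from re-purified commercial human AGP on copper(II) IMAC (20 mM HEPES pH 7.4 load; 0→100% 300 mM imidazole, 1 mL/min). Degassed protein (140 μM, 20 mM HEPES pH 7.4) titrated with 5→16 mM drug in dialysate, 240 s intervals, 360 rpm, 30°C. Drug-into-buffer dilution heat subtracted. Integrated peaks vs molar ratio fitted by Marquardt for n, Ka, ΔH.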

[2] = target: A variant of human AGP (Homo sapiens, UniProt P19652); test: ITC of drug binding to the separated A variant of AGP; conditions: 30°C
[3] = cited from earlier work
[4] = tested on: A and F1*S variants of human AGP; conditions: cited from earlier work
[5] = tested on: human AGP; test: Isothermal titration calorimetry; assay type: binding; conditions: ITC, 30°C, heterogeneous AGP preparation

Which thermodynamic binding signature ([1]; F1*S variant) does the source give for `CN(C)CCC=C1c2ccccc2CCc2ccccc21` [amitriptyline] here?
Its thermodynamic binding signature is “comparable enthalpy and entropy gains”.

And the “lower binding affinity of the F1*S variant (vs A variant)” value ([1]; separated variants)?
The value was 4 fold.

And the thermodynamic binding signature ([2]; A variant)?
Its thermodynamic binding signature is “dominant favorable entropy gain and a smaller, albeit favorable enthalpy gain”.

What about the “greater affinity for the A variant compared to the F1*S variant” value ([2]; separated variants) of the same compound?
Its value is 4 fold.

And the “pKa of the N,N-dimethylpropan-1-amine side chain” value [3]?
Its value is 9.2.

What about the “difference in affinity between A and F1*S” value [4] of the same compound?
The value was over 20 fold.

For `CN(C)CCCN1c2ccccc2Sc2ccc(Cl)cc21` [chlorpromazine], which “binding energetics, A versus F1*S variant” value ([2]; separated variants) is on record?
The value was “comparable for both variants”.

And the “affinity for both variants” value [4]?
The value was “comparable”.

What does the source list for `CC(C)N(CCC(C(N)=O)(c1ccccc1)c1ccccn1)C(C)C` (stereo not drawn) [disopyramide]?
affinity for the F1*S [4]: very low; variant selectivity of binding [4]: selectively bind to the A variant

For `CN(C)CC/C=C1\c2ccccc2CSc2ccccc21` [dothepin], which “lower affinity for AGP compared to amitriptyline” value [5] is on record?
The value was ~ 2.5 fold.

With `CN1CCN2c3ccccc3Cc3ccccc3C2C1` (stereo not drawn) [miaserine] as the compound, how does the “lower affinity for AGP compared to amitriptyline” value [5] read?
The value was ~ 6 fold.
